T cruzi inh: inhibitors of intracellular T. cruzi growth, primary screen, luminescence, NIH3T3 host cells. T. cruzi beta-gal in NIH3T3, 90 h. actives 1.4% (n = 300,000). AID 1885, 2009. inhibition, % (concentration not given with the values);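 active means mean inhibition across valid replicates above about 55%, limit read from the data; inconclusive means mean below that limit but half or more replicates reach it; inactive means mean below it, under half of replicates reach it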;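 further: signal also drops with host cell toxicity which is not excluded here; 0% = plate median of DMSO wells and 100% = zero luminescence signal; higher percent means less beta-gal luminescence so fewer parasites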
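Material: NIH/3T3 host cells with β-galactosidase reporter T. cruzi; Input: 5,000 host fibroblasts per well; Medium: DMEM, 2% fetal bovine serum; Compound: 50 nL DMSO compound solution per well; Schedule: 3 h host attachment, then at least 90 h co-culture; Detection: luminescent β-galactosidase signal after 60 min lysis.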
HSF-1 act: HSF-1 activators, primary screen, NIH3T3-HGL cells, MG132 stress, luminescence, single point; NIH3T3-HGL HSF-1 luciferase reporter, 8 h; 100% = twice DMSO control signal; activation, % at 9 µM; actives 1.7% (n = 300,000); AID 504408, 2011;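 active means mean replicate activation of at least 50% with a set share of replicates each reaching 50%; inconclusive means only one of those two conditions met; inactive means mean below 50% and too few replicates reaching it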;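 further: 0% = median of the neutral control wells and 100% = twice that signal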
CaV13 FRET inh: Primary screen for inhibitors of IQ motif and Ca2+-dependent inactivation inhibitor domain binding in CACNA1D, Förster resonance energy transfer in living cells, … | HEK cells, CFP/YFP FRET ICDI-IQ, plate reader, 10 min; percent FRET-ratio fall versus neutral wells | inhibition, % at 12.3 µM | actives 0.098% (n = 340,000);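 active means mean replicate inhibition of at least 30% and at least 1% of replicates passing that level; inconclusive means only one of the two criteria is met; inactive means neither criterion is met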;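 further: 0% = median of the neutral control wells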
PfHsp90 set2: growth inhibition of PfHsp90-expressing yeast, primary screen, antimalarial PfHsp90 inhibitor project, S. cerevisiae, BacTiter-Glo luminescence, single point, set 2; BacTiter-Glo ATP, 48 h; yeast lacking PDR1 and PDR3 efflux regulators; inhibition, % at 9.4 µM; actives 0.32% (n = 310,000);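 active means every replicate shows inhibition above about 80%, whatever the replicate mean, limit read from the data; inconclusive means mean inhibition reaches the set limit but some replicate falls short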;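 further: 0% = DMSO neutral controls and 100% = 20 µM radicicol positive controls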
N-glyco inh: increase of ERlucT glycosylation luciferase signal, primary screen, N-linked glycosylation inhibitor project, D54 ERlucT cells, luminescence, set 2; D54 ERlucT glycosylation luciferase reporter, 24 h; percent of 100 nM tunicamycin response; reporter increase, % at 12.5 µM; actives 0.23% (n = 360,000); AID 588692, 2011;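 active means mean luciferase reporter signal, scaled so untreated is 0 and the glycosylation-blocking control 100, at or above a set limit in every replicate; inconclusive means mean reaches the limit but not every replicate does; inactive means mean below the limit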;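 further: luciferase carries N-glycosylation sites so blocking glycosylation raises the light; 0% = median of neutral control wells and 100% = median of 100 nM tunicamycin wells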
PvdQ inh: P. aeruginosa PvdQ acylase inhibitors, primary screen, biochemical, fluorescence, plate reader and imaging, single point | PvdQ acylase [Pseudomonas aeruginosa LESB58] | purified PvdQ acylase | inhibition, % at 10 µM | actives 0.063% (n = 340,000); in the data active means inhibition above about 30%, passing the limit was not always enough; inconclusive means no clear call, values can overlap the other calls;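 further: 0% = vehicle neutral wells and 100% = reference inhibitor wells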
Numbers without * were called inactive; ? = inconclusive; . = no result shown. Hits are enriched below; roughly 3% of the tested compounds scored in any of these assays.

SMILES | T cruzi inh | HSF-1 act | CaV13 FRET inh | PfHsp90 set2 | N-glyco inh | PvdQ inh
COc1ccc(-c2ccc3c(n2)CCCN3S(=O)(=O)c2ccccc2)cc1 | . | . | -5 | . | . | .
CC1CCN(CCOCCSc2ccc(Cl)cc2)CC1 | 54 | -3 | 1 | -3 | -2 | 6
O=C(N=C1c2ccccc2CN1c1ccc(F)c(Cl)c1)c1cccnc1Cl | 26 | 69* | -2 | . | . | .
O=C(c1cn(CC(=O)N2CCCCC2)c2ccccc12)C1CC1 | -2 | 62* | -4 | -4 | 1 | 0
CCOc1ccccc1CN1CCN(Cc2[nH]c3ccccc3c2C)CC1CCO (stereo not given) | 66* | -14 | -4 | . | -2 | 7
COc1cccc(/C=N\NC(=O)c2ccc(Cn3cc(Br)c([N+](=O)[O-])n3)o2)c1O | 64* | 31 | -6 | -6 | -9 | -1
COC(=O)[C@]12C[C@H](CC(=O)NCCC(C)C)C(=O)N(CCC3=CCCCC3)C1=C[C@H](C(C)(C)C)O[C@@H]2C | . | . | -9 | . | . | .
O=C(c1cc(COc2ccccc2)on1)N1CCCC(OCc2cccnc2)C1 (stereo not given) | 5 | 3 | -3 | 7 | -1 | 2
COc1ccc(-c2csc3ncnc(N4CCN(S(=O)(=O)c5cccc(Br)c5)CC4)c23)cc1 | 62* | 25 | -6 | 3 | -7 | 2
O=C(Cc1cccs1)N/N=C\c1ccc([N+](=O)[O-])s1 | 84* | 10 | -5 | -58 | -7 | -6
CCc1ccc(CN(C)C(=O)CCc2nc3ccccc3n(-c3ccc(OC)cc3)c2=O)cc1 | 38 | 70* | -5 | 16 | -7 | -12
O=[N+]([O-])c1ccc(N2CCCC2)nc1 | -7 | 3 | -13 | -15 | 0 | 39*
CCn1ncc(CN2CCCC(CNC(=O)c3ccc(F)cc3)C2)c1C (stereo not given) | 73* | -7 | -5 | -27 | 1 | -11
O=C(NC(C(=O)N1CCCC1C(=O)NC1CCCC1)c1ccccc1)c1cccs1 (stereo not given) | . | . | -2 | . | . | .
O=C(/C=C/c1cccnc1)c1ccc(NC(=O)c2cccc(Br)c2)cc1 | 38 | 19 | -4 | 2 | 5 | 1
Cc1c(NC(=O)C(C)OC(=O)c2ccc([N+](=O)[O-])s2)c(=O)n(-c2ccccc2)n1C (stereo not given) | 86* | -12 | -5 | -6 | 4 | 3
O=C(C(=O)N1CCC(CNS(=O)(=O)c2ccccc2)CC1)c1cc2ccccc2o1 | . | . | -10 | . | . | .
N#CC(Cc1ccc(OC(F)F)cc1)c1nc2ccccc2[nH]1 (stereo not given) | -5 | 59* | -5 | 4 | 1 | 6
CCCCCCCCCCCCCCCC(O)C[N+](C)(C)CCO (stereo not given) | . | . | -5 | 111* | -10 | -12
CC1(C(=O)NS(=O)(=O)c2cccc(C#N)c2)CCN1C(=O)c1cccc2ccccc12 (stereo not given) | . | . | -10 | . | 1 | .
O=S1(=O)N[C@@H](Cc2ccccc2)COc2cc(N3CCCCC3)ccc21 | . | . | -6 | . | . | .
CC(C)(C)c1ccc(OCCCC(=O)Nc2ccc(S(N)(=O)=O)cc2)cc1 | 3 | 56* | 4 | 12 | -4 | -9
CC1=NNC(=O)/C1=C\c1cn(-c2ccccc2)nc1-c1cccs1 | -9 | 39 | -7 | 110* | -17 | 0
Clc1cccc(OCCN2CCOCC2)c1 | -11 | 0 | -6 | 5 | 1 | 8
Cc1ccc(S(=O)(=O)N2CCCc3nc(-c4ccc(F)cc4)ccc32)cc1 | . | . | -12 | . | . | .
SMILES | T cruzi inh | HSF-1 act | CaV13 FRET inh | PfHsp90 set2 | N-glyco inh | PvdQ inh
Cc1noc(C)c1-c1ccc(C(=O)NCCc2ccccc2)c2occc12 | . | . | 40* | . | 19 | .
Cc1ccc(-c2nn(-c3ccccc3)cc2C(=O)Nc2ccc(C)c(S(=O)(=O)N3CCOCC3)c2)cc1 | 73* | 0 | -2 | -37 | -4 | -5
COc1ccccc1/C=C\C=N\NC(=O)c1ccco1 | -2 | 21 | -6 | 6 | 1 | -12
COC(=O)C1=C(C)N(Cc2ccccc2C(F)(F)F)C(=NCc2ccccc2C(F)(F)F)NC1c1ccc(F)cc1 (stereo not given) | . | . | -9 | . | . | .
CCNc1ccc(S(=O)(=O)N(C)C)cc1NCC(=O)Nc1ccccc1Br | -4 | 115* | -3 | . | -1 | -7
O=C(NCc1ccc(F)cc1)c1nc(-c2cccs2)no1 | -3 | 8 | 5 | -29 | 1 | -18
Cc1ccccc1-n1c(=O)c(C#N)cc2c(=O)n3ccccc3nc21 | -17 | 17 | 9 | 4 | 3 | -23
CCn1c(CNc2ccc(Cl)cc2)nnc1SCc1ccccc1 | 0 | -4 | -4 | 93* | -4 | 3
CCOC(=O)[C@H]1[C@H]2COc3ccc(OC)cc3[C@@H]2N2C(=O)c3cc(OC)c(OC)cc3NC(=O)[C@@]12C | . | . | -4 | 3 | 31* | -8
CC(Sc1ccc(Cl)cc1)C(=O)Nc1ccc2c(c1)OCO2 (stereo not given) | -5 | -1 | -5 | 28 | 1 | 7
Cc1ccc(NC(=O)c2ccccc2[N+](=O)[O-])nc1 | -2 | 2 | -3 | -5 | 5 | -8
c1ccc(-c2nc3ccccc3s2)nc1 | -12 | 58* | -4 | -14 | -9 | 1
C[C@@H]1ON(C)[C@H]2C[C@H]3c4[nH]c5c(-c6ccccc6F)cccc5c4CCN3C(=O)[C@@H]12 | . | . | -4 | . | . | .
COc1ccc(N/C(N)=N/c2nc(C)cc(C)n2)cc1 | . | . | -5 | . | 6 | .
CC(Oc1ccc(Br)cc1)C(=O)Nc1ccc(S(=O)(=O)N(C)C2CCN(C)CC2)cc1 (stereo not given) | 56* | -14 | -6 | . | 13 | -15
COCCN(CCOC)Cc1cc(=O)oc2ccc3ccccc3c12 | . | . | -4 | . | 2 | .
COc1ccc(NC(=O)CN(C)S(=O)(=O)c2ccc(Br)s2)cc1OC | 1 | 55* | -4 | -7 | 1 | 7
Cc1c(O)ccc2cc(S(=O)(=O)c3ccccc3)c(=O)oc12 | -27 | 1 | 34* | 1 | 1 | -16
c1csc(CSc2nc3ccccc3s2)c1 | -9 | 56* | -8 | 5 | -7 | 4
CC1(C)C(=O)Nc2ccccc2N1C(=O)Cn1ncc(Cl)c(Cl)c1=O | 55* | 54* | -7 | -4 | 5 | -11
COc1ccccc1C(=O)N1N=C(c2ccc(NS(C)(=O)=O)cc2)CC1c1cccs1 (stereo not given) | 4 | 54* | -2 | 5 | -1 | -12
C/C=C/C=C/C(=O)Nc1nccs1 | 4 | 36 | -5 | 23 | 1 | -10
COC(=O)C1=C(C)N(Cc2cccc(C(F)(F)F)c2)C(=NCc2ccc(C(F)(F)F)cc2)NC1c1cccc(F)c1 (stereo not given) | . | . | -4 | . | . | .
Cc1nc(Nc2ccncc2)c2oc3ccccc3c2n1 | 73* | 14 | -8 | 13 | -8 | -2

Source: PubChem
